# Calls of active or inactive are those of the source.
# Key:
# Escherichia coli [1] = experiment: Ratio of MIC for Escherichia coli ATCC 25922 after 20 passages to MIC for Escherichia coli ATCC 25922 before 20 passages; type: functional, organism-based
# Method in brief: (§1)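 The MIC was first measured by broth microdilution. Cells grown at MIC/2 were then carried into a fresh MIC assay after each 24 h, repeated over 20 serial passages. Norfloxacin (S. aureus) and colistin (E. coli) served as control antibiotics. Resistance was defined as a >4-fold rise over the original MIC.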
# Staphylococcus aureus [2] = experiment: Ratio of MIC for Staphylococcus aureus ATCC 29213 after 20 passages to MIC for Staphylococcus aureus ATCC 29213 before 20 passages; type: functional; method in brief: as §1
# Escherichia coli [3] = experiment: Antibacterial activity against drug-resistant NDM1 producing Escherichia coli clinical isolate Ecl-14-58 after 16 to 20 hrs by broth microdilution method; type: functional
# Method in brief: (§2)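 CLSI broth microdilution in Mueller-Hinton broth. A 4-6 h culture was diluted to about 10⁶ CFU/mL and mixed 1:1 with compound dilutions prepared at 256 to 0.5 µg/mL from aqueous stocks. Plates were incubated at 37 °C for 16-20 h and read visually for MIC. Each concentration was run in duplicate, and the experiment was repeated at least twice. Vancomycin and meropenem were comparators.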
# Klebsiella pneumoniae [4] = experiment: Antibacterial activity against drug-resistant carbapenemase producing Klebsiella pneumoniae clinical isolate KP-14-1 after 16 to 20 hrs by broth microdilution method; type: functional; method in brief: as §2
# Staphylococcus aureus [5] = experiment: Antibacterial activity against methicillin-resistant Staphylococcus aureus clinical isolate 1207007 after 16 to 20 hrs by broth microdilution method; type: functional; method in brief: as §2
# Staphylococcus aureus [6] = experiment: Antibacterial activity against methicillin-resistant Staphylococcus aureus clinical isolate 1208143 after 16 to 20 hrs by broth microdilution method; type: functional; method in brief: as §2
# Escherichia coli [7] = experiment: Antibacterial activity against drug-resistant NDM1 producing Escherichia coli clinical isolate Ecl-13-62 after 16 to 20 hrs by broth microdilution method; type: functional; method in brief: as §2
# Klebsiella pneumoniae [8] = experiment: Antibacterial activity against drug-resistant carbapenemase producing Klebsiella pneumoniae clinical isolate KP-13-55 after 16 to 20 hrs by broth microdilution method; type: functional; method in brief: as §2
# Staphylococcus aureus [9] = experiment: Antibacterial activity against methicillin-resistant Staphylococcus aureus clinical isolate 0831010 after 16 to 20 hrs by broth microdilution method; type: functional; method in brief: as §2
# Klebsiella pneumoniae [10] = experiment: Antibacterial activity against drug-resistant carbapenemase producing Klebsiella pneumoniae clinical isolate KP-13-45 after 16 to 20 hrs by broth microdilution method; type: functional; method in brief: as §2
# Staphylococcus aureus [11] = experiment: Antibacterial activity against methicillin-resistant Staphylococcus aureus clinical isolate 20130911034sau after 16 to 20 hrs by broth microdilution method; type: functional; method in brief: as §2
# Escherichia coli [12] = experiment: Antibacterial activity against drug-resistant NDM1 producing Escherichia coli clinical isolate 1460 after 16 to 20 hrs by broth microdilution method; type: functional; method in brief: as §2
# Staphylococcus aureus [13] = experiment: Antibacterial activity against Staphylococcus aureus ATCC 29213 after 16 to 20 hrs by broth microdilution method; type: functional
# Method in brief: (§3)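 Broth microdilution per CLSI. Bacteria grown 4-6 h (about 10⁸ CFU/mL), then diluted to about 10⁶ CFU/mL. Medium: Mueller-Hinton broth, except Luria-Bertani broth for E. coli. Compounds in sterile water, twofold series 256-0.5 µg/mL, mixed 1:1 with inoculum, 37 °C for 16-20 h. MIC is the lowest concentration without visible growth. Duplicate wells; experiment repeated at least twice.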
# Escherichia coli [14] = experiment: Induction of cytoplasmic membrane depolarization in Escherichia coli ATCC 25922 at 10 to 20 ug/ml measured every 2 mins for 12 mins by DiSC35 dye-based fluorescence assay; type: functional, organism-based
# Method in brief: (§4)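 Mid-log cells (~10⁸ CFU/mL) were suspended in PBS (S. aureus) or HEPES/glucose/KCl with EDTA (E. coli). They were preloaded with DiSC3(5) for 30 min (S. aureus) or 40 min (E. coli), and baseline fluorescence was read for 8 min. Compound was added to 20 µg/mL final, and fluorescence (ex 622/em 670 nm) was read every 2 min for 12 min. Water served as control.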
# Klebsiella pneumoniae [15] = experiment: Antibacterial activity against drug-resistant carbapenemase producing Klebsiella pneumoniae clinical isolate KP-13-54 after 16 to 20 hrs by broth microdilution method; type: functional; method in brief: as §2
# Klebsiella pneumoniae [16] = experiment: Antibacterial activity against drug-resistant carbapenemase producing Klebsiella pneumoniae clinical isolate KP-14-18 after 16 to 20 hrs by broth microdilution method; type: functional; method in brief: as §2
# Escherichia coli [17] = experiment: Antibacterial activity against drug-resistant NDM1 producing Escherichia coli clinical isolate EC-14-54 after 16 to 20 hrs by broth microdilution method; type: functional; method in brief: as §2
# [18] = Hemolytic activity in sheep RBC after 1 hr; type: ADME, cell-based, Ovis aries, Erythrocyte; conditions: sheep red blood cells (erythrocytes)
# Method in brief: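 Sheep red blood cells (150 µL suspension) mixed with 50 µL of compound dilutions (5120-10 µg/mL), 1 h at 37 °C, then centrifuged. Supernatant read at 540 nm. Percent hemolysis calculated relative to RBC-only control (0%) and 0.1% Triton X-100 (100%).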
# Staphylococcus aureus [19] = experiment: Induction of inner membrane permeabilization in Staphylococcus aureus ATCC 29213 at 10 to 20 ug/ml measured every 2 mins for 12 mins by propidium iodide staining-based fluorescence assay; type: functional, organism-based
# Method in brief: (§5)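 Mid-log cells (~10⁸ CFU/mL) were suspended in PBS (S. aureus) or HEPES/glucose/KCl (E. coli). They were preincubated with propidium iodide for 30 min (S. aureus) or 40 min (E. coli), and baseline fluorescence was read for 8 min. Compound was added to 20 µg/mL final, and fluorescence (ex 535/em 617 nm) was read every 2 min for 12 min.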
# Escherichia coli [20] = experiment: Antibacterial activity against drug-resistant NDM1 producing Escherichia coli clinical isolate EC-13-49 after 16 to 20 hrs by broth microdilution method; type: functional; method in brief: as §2
# Klebsiella pneumoniae [21] = experiment: Antibacterial activity against drug-resistant carbapenemase producing Klebsiella pneumoniae clinical isolate KP-14-5 after 16 to 20 hrs by broth microdilution method; type: functional; method in brief: as §2
# Klebsiella pneumoniae [22] = experiment: Antibacterial activity against drug-resistant carbapenemase producing Klebsiella pneumoniae clinical isolate KP-14-4 after 16 to 20 hrs by broth microdilution method; type: functional; method in brief: as §2
# Klebsiella pneumoniae [23] = experiment: Antibacterial activity against drug-resistant carbapenemase producing Klebsiella pneumoniae clinical isolate KP-14-45 after 16 to 20 hrs by broth microdilution method; type: functional; method in brief: as §2
# Escherichia coli [24] = experiment: Antibacterial activity against drug-resistant NDM1 producing Escherichia coli clinical isolate KP-13-58 after 16 to 20 hrs by broth microdilution method; type: functional; method in brief: as §2
# Staphylococcus aureus [25] = experiment: Antibacterial activity against methicillin-resistant Staphylococcus aureus clinical isolate 1105183 cono7 after 16 to 20 hrs by broth microdilution method; type: functional; method in brief: as §2
# Salmonella enterica = experiment: Antibacterial activity against Salmonella enterica ATCC 13076 after 16 to 20 hrs by broth microdilution method; type: functional; method in brief: as §3
# Escherichia coli [26] = experiment: Antibacterial activity against drug-resistant NDM1 producing Escherichia coli clinical isolate CF-13-61 after 16 to 20 hrs by broth microdilution method; type: functional; method in brief: as §2
# Escherichia coli [27] = experiment: Antibacterial activity against drug-resistant NDM1 producing Escherichia coli clinical isolate EA-14-61 after 16 to 20 hrs by broth microdilution method; type: functional; method in brief: as §2
# Klebsiella pneumoniae [28] = experiment: Antibacterial activity against drug-resistant carbapenemase producing Klebsiella pneumoniae clinical isolate KP-14-8 after 16 to 20 hrs by broth microdilution method; type: functional; method in brief: as §2
# Staphylococcus aureus [29] = experiment: Antibacterial activity against methicillin-resistant Staphylococcus aureus clinical isolate 1104060 after 16 to 20 hrs by broth microdilution method; type: functional; method in brief: as §2
# Escherichia coli [30] = experiment: Antibacterial activity against drug-resistant NDM1 producing Escherichia coli clinical isolate CF-15-61 after 16 to 20 hrs by broth microdilution method; type: functional; method in brief: as §2
# Staphylococcus aureus [31] = experiment: Antibacterial activity against methicillin-resistant Staphylococcus aureus clinical isolate 20131012632sau after 16 to 20 hrs by broth microdilution method; type: functional; method in brief: as §2
# Escherichia coli [32] = experiment: Antibacterial activity against drug-resistant NDM1 producing Escherichia coli clinical isolate Ecl-14-59 after 16 to 20 hrs by broth microdilution method; type: functional; method in brief: as §2
# Escherichia coli [33] = experiment: Induction of inner membrane permeabilization in Escherichia coli ATCC 25922 at 10 to 20 ug/ml measured every 2 mins for 12 mins by propidium iodide staining-based fluorescence assay; type: functional, organism-based; method in brief: as §5
# Klebsiella pneumoniae [34] = experiment: Antibacterial activity against drug-resistant carbapenemase producing Klebsiella pneumoniae clinical isolate KP-14-3 after 16 to 20 hrs by broth microdilution method; type: functional; method in brief: as §2
# Escherichia coli [35] = experiment: Antibacterial activity against drug-resistant NDM1 producing Escherichia coli clinical isolate SM-15-84 after 16 to 20 hrs by broth microdilution method; type: functional; method in brief: as §2
# Klebsiella pneumoniae [36] = experiment: Antibacterial activity against drug-resistant carbapenemase producing Klebsiella pneumoniae clinical isolate KP-14-2 after 16 to 20 hrs by broth microdilution method; type: functional; method in brief: as §2
# Staphylococcus aureus [37] = experiment: Induction of cytoplasmic membrane depolarization in Staphylococcus aureus ATCC 29213 at 10 to 20 ug/ml measured every 2 mins for 12 mins by DiSC35 dye-based fluorescence assay; type: functional, organism-based; method in brief: as §4
# Enterococcus faecalis = experiment: Antibacterial activity against Enterococcus faecalis ATCC 29212 after 16 to 20 hrs by broth microdilution method; type: functional; method in brief: as §3
# Escherichia coli [38] = experiment: Antibacterial activity against drug-resistant NDM1 producing Escherichia coli clinical isolate Ecl-14-56 after 16 to 20 hrs by broth microdilution method; type: functional; method in brief: as §2
# Staphylococcus aureus [39] = experiment: Antibacterial activity against methicillin-resistant Staphylococcus aureus clinical isolate 0906202 after 16 to 20 hrs by broth microdilution method; type: functional; method in brief: as §2
# Klebsiella pneumoniae [40] = experiment: Antibacterial activity against drug-resistant carbapenemase producing Klebsiella pneumoniae clinical isolate EC-13-23 after 16 to 20 hrs by broth microdilution method; type: functional; method in brief: as §2
# Staphylococcus aureus [41] = experiment: Antibacterial activity against methicillin-resistant Staphylococcus aureus clinical isolate 1-may after 16 to 20 hrs by broth microdilution method; type: functional; method in brief: as §2
# Escherichia coli [42] = experiment: Antibacterial activity against Escherichia coli ATCC 25922 after 16 to 20 hrs by broth microdilution method; type: functional; method in brief: as §3
compound,measurement,setting,value
COLISTIN,Ratio,Escherichia coli [1],32
CCn1cc(C(=O)O)c(=O)c2cc(F)c(N3CCNCC3)cc21 [NORFLOXACIN],Ratio,Staphylococcus aureus [2],256
CCCCCCCC[N+](C)(C)CC(=O)Nc1ccc(C(=O)/C=C/c2ccc(C)cc2)cc1.[Cl-],MIC,Escherichia coli [3],4 µg/mL
same,MIC,Klebsiella pneumoniae [4],8 µg/mL
same,MIC,Staphylococcus aureus [5],0.5 µg/mL
same,MIC,Staphylococcus aureus [6],2 µg/mL
same,MIC,Escherichia coli [7],8 µg/mL
same,MIC,Klebsiella pneumoniae [8],16 µg/mL
same,MIC,Staphylococcus aureus [9],0.5 µg/mL
same,MIC,Klebsiella pneumoniae [10],4 µg/mL
same,MIC,Staphylococcus aureus [11],0.5 µg/mL
same,MIC,Escherichia coli [12],8 µg/mL
same,MIC,Staphylococcus aureus [13],1 µg/mL
same,Activity,Escherichia coli [14],Active
same,MIC,Klebsiella pneumoniae [15],8 µg/mL
same,MIC,Klebsiella pneumoniae [16],16 µg/mL
same,MIC,Escherichia coli [17],8 µg/mL
same,HC50 at 1 h,[18],153 µg/mL
same,Activity,Staphylococcus aureus [19],Active
same,MIC,Escherichia coli [20],4 µg/mL
same,MIC,Klebsiella pneumoniae [21],4 µg/mL
same,MIC,Klebsiella pneumoniae [22],4 µg/mL
same,MIC,Klebsiella pneumoniae [23],4 µg/mL
same,MIC,Escherichia coli [24],2 µg/mL
same,MIC,Staphylococcus aureus [25],1 µg/mL
same,MIC,Salmonella enterica,8 µg/mL
same,MIC,Escherichia coli [26],32 µg/mL
same,MIC,Escherichia coli [27],4 µg/mL
same,MIC,Klebsiella pneumoniae [28],4 µg/mL
same,MIC,Staphylococcus aureus [29],4 µg/mL
same,MIC,Escherichia coli [30],4 µg/mL
same,MIC,Staphylococcus aureus [31],2 µg/mL
same,MIC,Escherichia coli [32],4 µg/mL
same,Activity,Escherichia coli [33],Active
same,MIC,Klebsiella pneumoniae [34],8 µg/mL
same,MIC,Escherichia coli [35],1 µg/mL
same,MIC,Klebsiella pneumoniae [36],16 µg/mL
same,Activity,Staphylococcus aureus [37],Active
same,MIC,Enterococcus faecalis,1 µg/mL
same,MIC,Escherichia coli [38],4 µg/mL
same,MIC,Staphylococcus aureus [39],4 µg/mL
same,MIC,Klebsiella pneumoniae [40],4 µg/mL
same,MIC,Staphylococcus aureus [41],1 µg/mL
same,MIC,Escherichia coli [42],4 µg/mL

# Source: ChEMBL document CHEMBL4138242, “Synthesis and antibacterial evaluation of novel cationic chalcone derivatives possessing broad spectrum antibacterial activity” (Eur J Med Chem, 2018)
